Active and inactive are the calls of the source. The rule behind the calls is not given here.
What was measured:
Retinoid X receptor = molecular target: T1, Retinoid X receptor (Homo sapiens, UniProt P28702+P48443+P19793); assay: Agonist activity at human RXR binding domain and activation domain expressed in human HCT116 cells assessed as rexinoid activity incubated for 24 hrs by luciferase reporter gene based mammalian two-hybrid assay; format: cell-based
T1 sequence (P28702 whole entry): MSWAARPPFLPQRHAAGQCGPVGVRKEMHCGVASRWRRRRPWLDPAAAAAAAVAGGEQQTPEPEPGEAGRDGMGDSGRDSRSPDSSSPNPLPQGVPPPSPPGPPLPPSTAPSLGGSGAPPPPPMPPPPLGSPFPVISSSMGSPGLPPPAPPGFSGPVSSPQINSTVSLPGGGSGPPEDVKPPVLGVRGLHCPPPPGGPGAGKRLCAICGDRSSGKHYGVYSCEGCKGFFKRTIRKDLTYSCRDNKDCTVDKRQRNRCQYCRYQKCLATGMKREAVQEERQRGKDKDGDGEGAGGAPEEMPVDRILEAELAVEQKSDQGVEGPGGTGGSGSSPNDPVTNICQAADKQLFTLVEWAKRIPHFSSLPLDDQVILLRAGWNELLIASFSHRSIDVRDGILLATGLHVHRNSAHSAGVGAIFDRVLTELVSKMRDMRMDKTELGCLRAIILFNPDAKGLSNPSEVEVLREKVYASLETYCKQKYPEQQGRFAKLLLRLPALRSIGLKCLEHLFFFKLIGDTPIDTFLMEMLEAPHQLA
T1 sequence (P48443 whole entry): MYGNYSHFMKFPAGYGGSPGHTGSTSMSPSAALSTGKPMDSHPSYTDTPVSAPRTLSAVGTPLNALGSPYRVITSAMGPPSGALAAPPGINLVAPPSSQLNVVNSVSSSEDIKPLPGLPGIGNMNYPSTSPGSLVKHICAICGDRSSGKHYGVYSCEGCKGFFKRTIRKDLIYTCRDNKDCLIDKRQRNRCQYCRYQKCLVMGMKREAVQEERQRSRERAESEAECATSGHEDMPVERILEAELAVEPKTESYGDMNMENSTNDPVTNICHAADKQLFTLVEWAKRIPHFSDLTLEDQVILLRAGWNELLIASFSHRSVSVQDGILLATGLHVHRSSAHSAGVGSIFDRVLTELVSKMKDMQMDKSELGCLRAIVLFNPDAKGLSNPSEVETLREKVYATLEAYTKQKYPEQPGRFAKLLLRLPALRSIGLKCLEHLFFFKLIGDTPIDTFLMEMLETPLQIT
T1 sequence (P19793 whole entry): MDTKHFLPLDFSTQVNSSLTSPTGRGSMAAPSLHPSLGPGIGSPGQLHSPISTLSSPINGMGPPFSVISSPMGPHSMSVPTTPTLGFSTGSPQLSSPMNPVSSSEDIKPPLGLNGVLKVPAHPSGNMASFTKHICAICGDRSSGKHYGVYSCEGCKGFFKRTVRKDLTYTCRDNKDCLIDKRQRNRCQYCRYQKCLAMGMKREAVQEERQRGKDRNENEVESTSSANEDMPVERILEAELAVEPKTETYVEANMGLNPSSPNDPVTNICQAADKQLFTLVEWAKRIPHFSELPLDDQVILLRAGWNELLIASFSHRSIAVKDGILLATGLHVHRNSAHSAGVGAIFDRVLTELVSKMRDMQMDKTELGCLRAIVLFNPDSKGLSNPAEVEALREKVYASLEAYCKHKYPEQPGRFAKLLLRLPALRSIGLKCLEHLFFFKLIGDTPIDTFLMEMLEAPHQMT

[1] = molecular target: T2, Retinoid X receptor (Homo sapiens) (UniProt P28702+P48443+P19793); assay: Agonist activity at human RXR binding domain and activation domain expressed in human HCT116 cells assessed as rexinoid activity at 25 nM incubated for 24 hrs by luciferase reporter gene based mammalian two-hybrid assay relative to bexarotene; format: cell-based
Procedure, shortened: (§1)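 HCT-116 cells plated overnight (80,000/well, DMEM with 10% FBS), co-transfected for 24 h with human RXR binding-domain (bait) and activation-domain (prey) vectors, pFR-Luc Gal4 reporter and renilla control. Treated 24 h at 25, 100 or 1000 nM final; vehicle ethanol or DMSO 0.1%. Dual-luciferase read-out. Three independent assays in triplicate; bexarotene set to 100%.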

[2] = molecular target: T2, Retinoid X receptor (Homo sapiens); assay: Agonist activity at human RXR binding domain and activation domain expressed in human HCT116 cells assessed as rexinoid activity at 100 nM incubated for 24 hrs by luciferase reporter gene based mammalian two-hybrid assay relative to bexarotene; format: cell-based; procedure, shortened: as §1
[3] = molecular target: T2, Retinoid X receptor (Homo sapiens); assay: Agonist activity at human RXR binding domain and activation domain expressed in human HCT116 cells assessed as rexinoid activity at 1000 nM incubated for 24 hrs by luciferase reporter gene based mammalian two-hybrid assay relative to bexarotene; format: cell-based; procedure, shortened: as §1
[4] = molecular target: T3, Retinoic acid receptor RXR-alpha (Homo sapiens) (UniProt P19793); assay: Agonist activity at human RXRalpha expressed in human HCT116 cells assessed as increase in RXRE-mediated transcription at 25 nM incubated for 24 hrs by RXRE luciferase reporter gene assay relative to bexarotene; format: cell-based
T3 sequence (whole entry): T1 sequence (P19793 whole entry)
Procedure, shortened: (§2)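 HCT-116 cells (80,000/well) co-transfected for 24 h with 250 ng RXRE-luciferase reporter (DR1 element from the rat cellular retinol binding protein II gene), 25 ng pSG5-human RXRα and 20 ng renilla. Dosed 24 h at 25, 100 or 1000 nM final; ethanol or DMSO vehicle 0.1%. Dual-luciferase read-out. Three independent assays in triplicate; bexarotene = 100%.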

[5] = molecular target: T3, Retinoic acid receptor RXR-alpha (Homo sapiens); assay: Agonist activity at human RXRalpha expressed in human HCT116 cells assessed as increase in RXRE-mediated transcription at 100 nM incubated for 24 hrs by RXRE luciferase reporter gene assay relative to bexarotene; format: cell-based; procedure, shortened: as §2
[6] = molecular target: T3, Retinoic acid receptor RXR-alpha (Homo sapiens); assay: Agonist activity at human RXRalpha expressed in human HCT116 cells assessed as increase in RXRE-mediated transcription at 1000 nM incubated for 24 hrs by RXRE luciferase reporter gene assay relative to bexarotene; format: cell-based; procedure, shortened: as §2
[7] = molecular target: T4, Retinoic acid receptor RXR-alpha/oxysterols receptor LXR-alpha (Homo sapiens, UniProt P19793+Q13133); assay: Agonist activity at human RXRalpha/LXRalpha expressed in human HCT116 cells assessed as reduction in SREBP-mediated transcription activity at 100 nM incubated for 24 hrs by luciferase reporter gene assay relative to bexarotene; format: cell-based; set-up: scale not given: the % may be the effect or the level left; conditions: 0.1 µM
T4 sequence (P19793 whole entry): T1 sequence (P19793 whole entry)
T4 sequence (Q13133 whole entry): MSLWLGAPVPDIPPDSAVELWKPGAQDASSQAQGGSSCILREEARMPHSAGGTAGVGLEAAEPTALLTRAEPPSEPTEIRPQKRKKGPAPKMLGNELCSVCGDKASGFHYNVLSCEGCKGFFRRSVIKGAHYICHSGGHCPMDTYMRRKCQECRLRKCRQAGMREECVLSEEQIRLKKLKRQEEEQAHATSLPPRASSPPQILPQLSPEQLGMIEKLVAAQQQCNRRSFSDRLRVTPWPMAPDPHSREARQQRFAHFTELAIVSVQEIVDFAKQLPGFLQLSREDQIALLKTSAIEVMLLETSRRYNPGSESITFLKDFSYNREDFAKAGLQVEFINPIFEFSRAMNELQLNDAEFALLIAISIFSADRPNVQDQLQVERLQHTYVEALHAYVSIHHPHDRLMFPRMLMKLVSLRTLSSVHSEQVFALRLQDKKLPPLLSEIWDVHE
Procedure, shortened: (§3)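 HCT116 cells co-transfected for 24 h with 100 ng pBP1c(6500)-Luc (about 6500 bp murine SREBP-1c promoter), 10 ng human LXRα and 20 ng renilla. Treated 24 h with compound at 100 nM, alone or with 100 nM TO901317. Luciferase output. Three independent assays in triplicate; bexarotene = 100%.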

[8] = molecular target: T4, Retinoic acid receptor RXR-alpha/oxysterols receptor LXR-alpha; assay: Agonist activity at human RXRalpha/LXRalpha expressed in human HCT116 cells assessed as reduction in SREBP-mediated transcription activity at 100 nM incubated for 24 hrs by luciferase reporter gene assay in presence of 100 nM LXR agonist TO901317 relative to bexarotene; format: cell-based; set-up: scale not given: the % may be the effect or the level left; conditions: 0.1 µM; procedure, shortened: as §3
[9] = Lipid risk index, ratio of agonist activity at human RXRalpha/LXRalpha expressed in human HCT116 cells assessed as reduction in SREBP-mediated transcription activity to agonist activity at human RXRalpha expressed in human HCT116 cells assessed as increase in RXRE-mediated transcription
Procedure, shortened: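 Lipid risk index: SREBP-promoter luciferase activity (HCT116, LXRα-transfected, 100 nM compound with or without 100 nM TO901317, 24 h) divided by RXRE activity at 100 nM. The SREBP:RXRE ratio for bexarotene is set to 1.0.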

HuT78 [10] = assay: Growth inhibition of human HUT78 cells at 200 nM incubated for 72 hrs by MTS assay relative to bexarotene; format: functional; conditions: HuT78, 72 h, read-out: GI
Procedure, shortened: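 Hut78 cells in RPMI with 10% FBS at 37°C, 5% CO2. Plated 7,500 cells/well and immediately dosed at 200 nM for 72 h. MTS read at A490; percent inhibition with media control set to 0.0, compared with bexarotene set to 100%. Mean of three independent experiments.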

[11] = Mutagenicity in Saccharomyces cerevisiae D7 assessed as induction of mutagenesis by measuring forward and reverse mutations up to 0.1 mg/mL; format: toxicity
HuT78 [12] = assay: Inhibition of HDAC1 gene expression in human HUT78 cells at 100 nM incubated for 48 hrs by quantitative real-time PCR method; format: functional; conditions: HuT78, 48 h
Procedure, shortened: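 Hut78 cells resuspended in RPMI with 1% FBS, plated 750,000/well and dosed at 100 nM for 48 h. Total RNA extracted, 0.5 µg DNase-treated RNA reverse-transcribed, then qPCR for HDAC1. Quantified by ΔΔCt, normalized to GAPDH and relative to vehicle-treated cells (2^-ΔΔCt).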

Homo sapiens = organism: Homo sapiens; assay: Selectivity index, ratio of agonist activity at human RARalpha expressed in HEK293 cells assessed as increase in RARE-mediated transcription relative to bexarotene to agonist activity at human RXRalpha expressed in human HCT116 cells assessed as increase in RXRE-mediated transcription relative to bexarotene; format: cell-based
Procedure, shortened: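 HEK293 cells (60,000/well) transfected for 24 h with 250 ng pTK-DR5(X2)-Luc, 25 ng human RARα and 20 ng renilla. Treated 24 h at 100 nM; activity expressed as a percentage of all-trans-retinoic acid. This RARE activity is divided by 100 nM RXRE activity, with the bexarotene ratio set to 1.0.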

[13] = molecular target: T3, Retinoic acid receptor RXR-alpha (Homo sapiens); assay: Agonist activity at human RXRalpha expressed in human HCT116 cells assessed as increase in RXRE-mediated transcription incubated for 24 hrs by RXRE luciferase reporter gene assay; format: cell-based

Row | SMILES | EC50 (Retinoid X receptor) [µM] | fold change (FC) [1] | Activity [2] | Activity [3] [%] | Activity [4] [%] | Activity [5] [%] | Activity [6] | Activity [7] | Activity [8] | Activity [1] [%] | fold change (FC) ([2]; in the assay text read “relative to activity at 25 nM” for “relative to bexarotene”) | Activity [13] | Ratio [9] | inhibition of growth at 0.2 µM (HuT78 [10]) [%] | Activity [11] | inhibition at 0.1 µM (HuT78 [12]) [%] | Ratio (Homo sapiens)
1 | CCN(c1ccc2c(c1)C(C)(C)CCC2(C)C)c1ncc(C(=O)O)cn1 | 0.0409 | 2 | 135 to 146% | 35 to 58 | 27 to 66 | 68 to 89 | 20 to 43% | Active | 13 to 17% | – | – | – | 0.49 - 0.51 | > 85 | Non-Toxic | – | –
2 | C=C(c1ccc(C(=O)O)cc1)c1cc2c(cc1C)C(C)(C)CCC2(C)C [BEXAROTENE] | – | – | – | – | – | – | – | – | – | – | – | – | – | – | Non-Toxic | 10 | –
3 | CCN(c1cnc(C(=O)O)cn1)c1cc2c(cc1C)C(C)(C)CCC2(C)C | 0.2955 | – | – | – | – | – | Active | 54 to 79% | 29% | 3.4 | 5 to 16 | inactive | – | 35 to 51 | Non-Toxic | – | > 0.5

The next lines start with results.

Row | EC50 (Retinoid X receptor) [µM] | fold change (FC) [1] | Activity [2] | Activity [3] [%] | Activity [4] [%] | Activity [5] [%] | Activity [6] | Activity [7] | Activity [8] | Activity [1] [%] | fold change (FC) ([2]; in the assay text read “relative to activity at 25 nM” for “relative to bexarotene”) | Activity [13] | SMILES | Ratio [9] | inhibition of growth at 0.2 µM (HuT78 [10]) [%] | Activity [11] | inhibition at 0.1 µM (HuT78 [12]) [%] | Ratio (Homo sapiens)
4 | 0.1434 | – | Active | – | – | 16 to 32 | Active | 54 to 79% | Active | – | – | – | CCN(c1ccc(C(=O)O)cc1)c1ccc2c(c1)C(C)(C)CCC2(C)C | – | 55 to 80 | Non-Toxic | – | –
5 | 0.1256 | – | Active | – | 27 to 66 | 16 to 32 | Active | 54 to 79% | Active | – | – | – | CCN(c1ccc(C(=O)O)c(F)c1)c1ccc2c(c1)C(C)(C)CCC2(C)C | 0.48 - 0.65 | 35 to 51 | Non-Toxic | – | 0.35 to 0.37

Source: ChEMBL document CHEMBL4428090, “Modeling, Synthesis, and Biological Evaluation of Potential Retinoid X Receptor (RXR)-Selective Agonists: Analogues of 4-[1-(3,5,5,8,8-Pentamethyl-5,6,7,8-tetrahydro-2-naphthyl)ethynyl]benzoic Acid (Bexarotene) and 6-(Ethyl(5,5,8,8-tetrahydronaphthalen-2-yl)amino)nicotinic Acid (NEt-TMN)” (J Med Chem, 2016)
